Results as given in article PMC10520345 (Current Research in Microbial Sciences, 2023).

What was measured:
CV-A7 = experiment: Plaque reduction assay, CV-A7; format: cell-based, Coxsackievirus A7; conditions: read-out: IC50 against CV-A7 in plaque reduction assay
How it was run: (§1)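 Confluent RD or Vero monolayers were infected with coxsackievirus for 1 h. The inoculum was replaced by DMEM overlay with 1.2% Avicel, 2% FBS and varying test compound concentrations. After 2–3 days, plaques were fixed with 4% formaldehyde, stained with 0.5% crystal violet and counted, and IC50 was calculated. Data are means ± SD.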

CV-A16 = experiment: Plaque reduction assay, CV-A16; format: cell-based, Coxsackievirus A16; conditions: read-out: IC50 against CV-A16 in plaque reduction assay
How it was run: as §1

CV-A10 [1] = experiment: Plaque reduction assay, CV-A10 in Vero cells; format: cell-based, Coxsackievirus A10; conditions: read-out: IC50 against CV-A10 in plaque reduction assay
How it was run: as §1

CV-A10 [2] = experiment: Plaque reduction assay, CV-A10 in RD cells; format: cell-based, Coxsackievirus A10; conditions: read-out: IC50 against CV-A10 in plaque reduction assay
How it was run: as §1

CV-A6 = experiment: Plaque reduction assay, CV-A6; format: cell-based, Coxsackievirus A6; conditions: read-out: IC50 against CV-A6 in plaque reduction assay
How it was run: as §1

## CC(C)C[C@H](NC(=O)OCc1ccccc1)C(=O)N[C@@H](CC1CCNC1=O)C(O)S(=O)(=O)O (some centres unmarked) [GC376]
CV-A7
  IC50: 210 ± 50 nM
CV-A16
  IC50: 180 ± 20 nM
CV-A10 [1]
  IC50: 1690 ± 620 nM
CV-A10 [2]
  IC50: 240 ± 40 nM
CV-A6
  IC50: 220 ± 20 nM
